Data set [1] has as its system Staphylococcus aureus. Briefly: In vitro antibacterial activity was determined against Staphylococcus aureus ATCC 29213 (inducible, low level beta-lactamase producer). Type of data set: functional. The method in brief: (§1)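 Serial 2-fold broth dilution in Mueller-Hinton broth, run by standard methodology; read-out is the minimum inhibitory concentration (MIC).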
For data set [2], the system named is Serratia marcescens. Briefly: In vitro antibacterial activity was determined against Serratia marcescens 1071. Format: functional. The gist of the method:
(§2)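 Broth MIC determination: serial 2-fold dilutions in Mueller-Hinton broth by standard methodology; the lowest concentration inhibiting growth is reported as the MIC, in nmol/mL.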

The test system of data set [3] is Enterococcus faecalis. Description: In vitro antibacterial activity was determined against Enterococcus faecalis ATCC 29212. Type of data set: functional. The gist of the method:
(§3)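 MIC by serial 2-fold dilution in Mueller-Hinton broth; results given as minimum inhibitory concentrations (nmol/mL).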

Data set [4] deals with Streptococcus pyogenes. Description: In vitro antibacterial activity was determined against Streptococcus pyogenes 4. Format: functional. The gist of the method: as §2
Data set [5] concerns Staphylococcus aureus. Description: In vitro antibacterial activity was determined against Staphylococcus aureus 95 (Methicillin-resistant, high-level beta-lactamase producer). Type of data set: functional. The method in brief:
as §1

Data set [6] relates to Staphylococcus aureus. Briefly: In vitro antibacterial activity was determined against Staphylococcus aureus 1059B (inducible, high level beta-lactamase producer). Type of data set: functional. The method in brief:
as §1

The subject of data set [7] is Enterobacter cloacae. Briefly: In vitro antibacterial activity was determined against Enterobacter cloacae P99 (Class Ia beta-lactamase overproducer). Format: functional. The method in brief:
as §3

Data set [8] deals with Citrobacter freundii. Briefly: In vitro antibacterial activity was determined against Citrobacter freundii BS-16. Format: functional. The method in brief:
as §3

Data set [9] relates to Pseudomonas aeruginosa. Briefly: In vitro antibacterial activity was determined against Pseudomonas aeruginosa 18S/H (Class Id beta-lactamase overproducer). Format: functional. The gist of the method:
as §2

Data set [10] has as its system Streptococcus pneumoniae. Briefly: In vitro antibacterial activity was determined against Streptococcus pneumoniae 6301. Format: functional. The method in brief:
as §2

For data set [11], the system named is Escherichia coli. Briefly: In vitro antibacterial activity was determined against Escherichia coli TEM-1 (TEM-1 (class IIIa) beta-lactamase producer). Type of data set: functional. The gist of the method: as §3
Data set [12] concerns Proteus vulgaris. Briefly: In vitro antibacterial activity was determined against Proteus vulgaris 1028BC (Class Ic beta-lactamase overproducer. Format: functional. The gist of the method:
as §3

The subject of data set [13] is Proteus mirabilis. Description: In vitro antibacterial activity was determined against Proteus mirabilis 90. Type of data set: functional. The method in brief: as §3
Data set [14] deals with Pseudomonas aeruginosa. Briefly: Evaluated for the minimum inhibitory concentration against Pseudomonas aeruginosa 18S/H ( Class Id beta-lactamase overproducer). Format: functional. The gist of the method:
as §3

For data set [15], the system named is Staphylococcus aureus. Briefly: Evaluated for the minimum inhibitory concentration against Staphylococcus aureus ATCC 29213 ( inducible, low level beta-lactamase producer). Format: functional. The method in brief:
as §1

The test system of data set [16] is Staphylococcus aureus. Description: Minimum inhibitory concentration against Staphylococcus aureus 95 (Methicillin-resistant, high-level beta-lactamase producer). Format: functional. The gist of the method: as §1
Data set [17] has as its system Streptococcus pneumoniae. Briefly: Minimum inhibitory concentration against Streptococcus pneumoniae 6301. Format: functional. The method in brief: as §2
Data set [18] concerns Enterobacter cloacae. Briefly: Evaluated for the minimum inhibitory concentration against Enterobacter cloacae P99 ( Class Ia beta-lactamase overproducer). Format: functional. The method in brief:
as §3

For data set [19], the system named is Proteus vulgaris. Description: Evaluated for the minimum inhibitory concentration against Proteus vulgaris 1028 BC ( Class Ic beta-lactamase overproducer. Format: functional. The gist of the method: as §3
For data set [20], the system named is Staphylococcus aureus. Briefly: Evaluated for the minimum inhibitory concentration against Staphylococcus aureus 1059B ( inducible, high level beta-lactamase producer). Format: functional. The method in brief: as §1
Data set [21] deals with Streptococcus pyogenes. Description: Minimum inhibitory concentration against Streptococcus pyogenes 4. Type of data set: functional. The gist of the method: as §2
Data set [22] has as its system Pseudomonas aeruginosa. Description: Minimum inhibitory concentration against Pseudomonas aeruginosa ATCC 27853. Type of data set: functional. The gist of the method: as §2
Data set [23] deals with Escherichia coli. Briefly: In vitro antibacterial activity was determined against Escherichia coli UB 1005. Format: functional. The method in brief:
as §3

Data set [24] relates to Staphylococcus aureus. Description: In vitro antibacterial activity was determined against Staphylococcus aureus ATCC 29213 ( inducible, low level beta-lactamase producer). Format: functional. The method in brief:
as §2

The subject of data set [25] is Pseudomonas aeruginosa. Briefly: In vitro antibacterial activity was determined against Pseudomonas aeruginosa ATCC 27853. Type of data set: functional. The gist of the method: as §2
Data set [26] deals with Staphylococcus aureus. Description: In vitro antibacterial activity was determined against Staphylococcus aureus 1059B ( inducible, high level beta-lactamase producer). Format: functional. The gist of the method: as §2
Data set [27] in a line: Evaluated for its stability in human plasma pH 6.5 at 37 degrees Celsius as determined by HPLC analysis. Format: ADME.
Data set [28] has as its system Pseudomonas aeruginosa. Description: In vitro antibacterial activity was determined against Pseudomonas aeruginosa 18S/H ( Class Id beta-lactamase overproducer). Format: functional. The gist of the method:
as §2

Data set [29] in a line: Evaluated for its stability in Mueller-Hinton broth at 37 degrees Celsius as determined by HPLC analysis. To be noted: pH 6.5.
Data set [30] relates to Proteus vulgaris. Briefly: In vitro antibacterial activity was determined against Proteus vulgaris 1028 BC (Class Ic beta-lactamase overproducer). Format: functional. The gist of the method: as §3
Data set [31] in a line: Half life period in rat after (i.v.) administration of a dose of 20 mg/kg. Type of data set: ADME, organism-based. Set-up: dose 20 mg/kg, route intravenous. To be noted: in vivo, iv. The method in brief:
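Rats given 20 mg/kg iv; plasma half-life determined.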

Data set [32] can be described thus: Toxicity was determined. Type of data set: organism-based. The settings on record: mouse, in vivo. The method in brief:
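Acute toxicity in mice after intravenous dosing, expressed as LD50 (mg/kg iv).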

The subject of data set [33] is Proteus vulgaris. Briefly: Minimum inhibitory concentration against Proteus vulgaris 1028 BC (Class Ic beta-lactamase overproducer). Format: functional. The gist of the method:
as §2

For data set [34], the system named is Escherichia coli. Description: Evaluated for the minimum inhibitory concentration against Escherichia coli UB 1005. Type of data set: functional. The method in brief: as §3
In data set [35] the test system is Pseudomonas aeruginosa. Briefly: Evaluated for the minimum inhibitory concentration against Pseudomonas aeruginosa 18S/H (Class Id beta-lactamase overproducer). Type of data set: functional. The method in brief:
as §3

The test system of data set [36] is Proteus mirabilis. Briefly: Evaluated for the minimum inhibitory concentration against Proteus mirabilis 90.

Molecules are shown by their SMILES. Values after ≈ are worked out from the molar mass of the structure shown.

These results are taken from ChEMBL document CHEMBL1125107, “Cephalosporin 3'-quinolone esters with a dual mode of action” (J Med Chem, 1990).

As to `CCn1cc(C(=O)O)c(=O)c2cc(F)c(N3CCSCC3)cc21`, the MIC amounted to 0.063 µg/mL (≈ 0.187 µM) in [1]; 0.25 µg/mL (≈ 0.743 µM) in data set [2]; 1 µg/mL (≈ 2.97 µM) in [3]; 8 µg/mL (≈ 23.8 µM) in data set [4]; 0.063 µg/mL (≈ 0.187 µM) in data set [5]; 0.125 µg/mL (≈ 0.372 µM) in data set [6]. Moreover, the MIC in data set [7] was 0.125 µg/mL (≈ 0.372 µM); in data set [8], 16 µg/mL (≈ 47.6 µM); in data set [9], 1 µg/mL (≈ 2.97 µM); in [10], 16 µg/mL (≈ 47.6 µM); in [11], 0.5 µg/mL (≈ 1.49 µM); in data set [12], 0.5 µg/mL (≈ 1.49 µM). The compound further showed an MIC in [13] of 16 µg/mL (≈ 47.6 µM).

For `CCn1cc(C(=O)O)c(=O)c2cc(F)c(N3CCN(C=O)CC3)cc21` [4-N-FORMYL-1-PIPERAZINYL-NORFLOXACIN], the MIC was 2 µg/mL (≈ 5.76 µM) in [14]; 1 µg/mL (≈ 2.88 µM) in data set [15]; 1 µg/mL (≈ 2.88 µM) in data set [16]; 8 µg/mL (≈ 23 µM) in [17]; 0.5 µg/mL (≈ 1.44 µM) in data set [18]; 0.5 µg/mL (≈ 1.44 µM) in [19]. Moreover, the MIC stood at 1 µg/mL (≈ 2.88 µM) in data set [20], 8 µg/mL (≈ 23 µM) in data set [21] and 16 µg/mL (≈ 46.1 µM) in data set [22].

For `CCn1cc(C(=O)OCC2=C(C(=O)O)N3C(=O)[C@@H](NC(=O)COc4ccccc4)C3SC2)c(=O)c2cc3c(cc21)OCO3` (some centres not stated), the MIC in [23] is 32 µg/mL (≈ 52.7 µM); in data set [24], 0.25 µg/mL (≈ 0.411 µM); in data set [2], 1 µg/mL (≈ 1.65 µM); in [25], greater than 256 µg/mL; in data set [3], 64 µg/mL (≈ 105 µM); in data set [26], 0.5 µg/mL (≈ 0.823 µM). Moreover, the MIC in data set [5] stood at 4 µg/mL (≈ 6.58 µM); in [28], 16 µg/mL (≈ 26.3 µM); in data set [7] it was 0.5 µg/mL (≈ 0.823 µM); in data set [8] it was 2 µg/mL (≈ 3.29 µM); in data set [30], 0.25 µg/mL (≈ 0.411 µM); in [11], 1 µg/mL (≈ 1.65 µM). Moreover, the MIC in [13] was found to be 4 µg/mL (≈ 6.58 µM). Besides, the half-life in data set [27] is 6 h; in [29] it was 11.2 h; in [31] it was 0.217 h. Besides, the LD50 in data set [32] was greater than 500 mg/kg.

In the case of `CN1CCN(c2c(F)cc3c(=O)c(C(=O)OCC4=C(C(=O)O)N5C(=O)[C@@H](NC=O)C5SC4)cn(CCF)c3c2F)CC1` (some centres not stated), the MIC in data set [16] came out at 32 µg/mL (≈ 52.5 µM); in [33], 0.5 µg/mL (≈ 0.82 µM); in data set [17], 0.25 µg/mL (≈ 0.41 µM); in [34], 32 µg/mL (≈ 52.5 µM); in data set [21], 0.25 µg/mL (≈ 0.41 µM); in data set [35], 64 µg/mL (≈ 105 µM). Further, the MIC in data set [36] is 32 µg/mL (≈ 52.5 µM); in data set [22], greater than 128 µg/mL.
